Experimental data as given in ChEMBL document CHEMBL1131430, “Discovery and structure-activity relationship of the first non-peptide competitive human glucagon receptor antagonists” (J Med Chem, 1998).

biological target: T1, Glucagon receptor (Homo sapiens, UniProt P47871); assay: Binding affinity towards cloned human glucagon receptor in BHK cells.; type: cell-based
Procedure, shortened: (§1)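 Competition binding on plasma membranes (0.5 μg protein/well) from BHK cells stably expressing recombinant human glucagon receptor, selected with 0.5 mg/mL G-418. Nonspecific binding with 10⁻⁶ M glucagon. Filtration, gamma counting; IC50 mean ± SD, n = 2.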

T1 sequence (P47871 whole entry): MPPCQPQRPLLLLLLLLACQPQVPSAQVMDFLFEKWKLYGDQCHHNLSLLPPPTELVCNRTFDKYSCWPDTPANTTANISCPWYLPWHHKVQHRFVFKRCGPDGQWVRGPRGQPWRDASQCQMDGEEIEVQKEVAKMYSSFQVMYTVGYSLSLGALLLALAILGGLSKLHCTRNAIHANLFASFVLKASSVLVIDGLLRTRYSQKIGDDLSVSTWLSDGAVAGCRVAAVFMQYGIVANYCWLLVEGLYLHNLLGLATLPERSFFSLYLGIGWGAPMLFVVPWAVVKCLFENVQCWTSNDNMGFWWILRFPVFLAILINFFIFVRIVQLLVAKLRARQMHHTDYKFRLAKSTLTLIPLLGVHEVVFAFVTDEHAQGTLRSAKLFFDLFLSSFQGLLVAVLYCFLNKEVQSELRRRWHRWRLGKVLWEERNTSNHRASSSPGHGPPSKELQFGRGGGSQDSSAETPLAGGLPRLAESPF

IC50 | Structure (SMILES)
> 500 µM | O=C(O)c1ccc(C(=O)CSc2nc3ccccc3[nH]2)cc1
> 500 µM | CO/N=C(/CSc1nc2ccccc2[nH]1)c1ccc(O)c(Cl)c1
> 500 µM | CCCC(Sc1nc2ccccc2[nH]1)C(=O)c1ccc(O)c(O)c1 (stereo not drawn)
> 500 µM | O=C(CCCSc1nc2ccccc2[nH]1)c1ccc(O)c(O)c1
41 µM | COc1cc(C(=O)CSc2nc3ccccc3[nH]2)ccc1O
20 µM | O=C(CSc1nc2cc(Cl)c(Cl)cc2[nH]1)c1ccc(O)c(O)c1
380 µM | O=C(CSc1nc2ccccc2[nH]1)c1cccc(O)c1
> 500 µM | COc1ccc(C(=O)CSc2nc3ccccc3[nH]2)cc1OC
55 µM | O=C(CSc1nc2ccc([N+](=O)[O-])cc2[nH]1)c1ccc(O)c(O)c1
> 500 µM | O=C(CSc1nc2ccccc2[nH]1)c1ccccc1
160 µM | O=C(CSc1ccc2ccccc2n1)c1ccc(O)c(O)c1
> 500 µM | Cn1c(SCC(=O)c2ccc(O)c(O)c2)nc2ccccc21
200 µM | O=C(CSc1nc2ccccc2[nH]1)c1ccc(O)c(C(=O)O)c1
250 µM | O=C(CSc1nc2ccccc2o1)c1ccc(O)c(O)c1
> 500 µM | O=C(O)c1cccc(C(=O)CSc2nc3ccccc3[nH]2)c1
73 µM | O=C(CSc1nc2ccccc2s1)c1ccc(O)c(O)c1

IC50 | Structure (SMILES)
> 500 µM | Oc1ccc(/C(CSc2nc3ccccc3[nH]2)=N\OCc2ccccc2)cc1Cl
> 60 µM | O=C(CSc1nc2ccccc2[nH]1)c1ccc(O)cc1
95 µM | O=C(O)c1cccc(COc2ccc3[nH]c(SCC(=O)c4ccc(O)c(O)c4)nc3c2)c1
12 µM | O=C(CSc1nc2ccccc2[nH]1)c1ccc(O)c(Cl)c1
> 500 µM | O=C(CSc1nc2ccccc2[nH]1)c1cc(O)cc(O)c1
16 µM | COC(=O)c1cccc(COc2ccc3[nH]c(SCC(=O)c4ccc(O)c(O)c4)nc3c2)c1
> 500 µM | O=C(CSc1nc2ccccc2[nH]1)c1ccc(Cl)c(Cl)c1
> 500 µM | Oc1ccc(C(O)CSc2nc3ccccc3[nH]2)cc1Cl (stereo not drawn)
9.2 µM | COC(=O)c1cccc(COc2ccc3[nH]c(SCC(=O)c4ccc(O)c(Cl)c4)nc3c2)c1
> 500 µM | O=C(CSc1ncc[nH]1)c1ccc(O)c(O)c1
> 500 µM | O/N=C(/CSc1nc2ccccc2[nH]1)c1ccc(O)c(Cl)c1
55 µM | O=C(CSc1nnc(-c2ccccc2)[nH]1)c1ccc(O)c(O)c1
5.4 µM | CC(C)(C)c1ccc2nc(SCC(=O)c3ccc(O)c(O)c3)[nH]c2c1
42 µM | COc1ccc2[nH]c(SCC(=O)c3ccc(O)c(O)c3)nc2c1
180 µM | O=C(CSc1nc(-c2ccccc2)c(-c2ccccc2)[nH]1)c1ccc(O)c(O)c1
18 µM | O=C(CSc1nc2cc(OCc3ccccc3)ccc2[nH]1)c1ccc(O)c(O)c1

biological target: T1, Glucagon receptor; assay: Compound was evaluated for its binding affinity towards cloned human Glucagon receptor in BHK cells; type: cell-based; procedure, shortened: as §1

IC50 | Structure (SMILES)
20 µM | O=C(CSc1nc2ccccc2[nH]1)c1ccc(O)c(O)c1
